Data published in ChEMBL document CHEMBL1125578, “Synthesis of a series of nitrothiophenes with basic or electrophilic substituents and evaluation as radiosensitizers and as bioreductively activated cytotoxins” (J Med Chem, 1991).

Experiments:
V79 [1] = assay: Reduction of optical density by 50% compared to controls when assay was performed under nitrogen in Hypoxic V79 Cells.; assay type: functional, Cricetulus griseus
Outline: (§1)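 V79 cells were tested in an MTT assay, with incubations run under air or under nitrogen. Optical density was taken as proportional to the number of viable cells at the end of incubation. C50 is the concentration lowering optical density by 50% versus controls. The ratio is C50(AIR)/C50(N2).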

Mus musculus = assay: The maximum tolerated dose described as the highest single intraperitoneal dose which did not produce severe or persistent clinical signs or death of the adult non-tumor bearing mice within 24 hours.; assay type: functional
Outline: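 Adult non-tumor-bearing mice received escalating single ip doses of compound, dissolved fresh in 0.1 M phosphate-buffered saline, pH 7.4, at 0.02 mL/g body weight.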

[2] = tested on: V79 cells (Cricetulus griseus); assay: In vitro concentration of gamma-radiation to give an enhancement ratio of 1.6 when compared to control V79.
V79 [3] = assay: Reduction of optical density by 50% compared to controls when assay was performed under air in […] V79 Cells.; assay type: functional, Cricetulus griseus; outline: as §1
[4] = The ratio of C50(AIR) to that of C50(N2).; assay type: functional; outline: as §1
[5] = In vivo radiosensitization of KHT tumors in mice by administration at a dose of 0.17 mmol/kg intraperitoneally. The optimum time interval between injection and irradiation of tumor was 60 minutes.; assay type: ADME, organism-based; conditions: mouse, ip, 1 h
V79 [6] = assay: Compound was evaluated for its concentration to reduce the optical density by 50% compared to controls when assay was performed under air in […] V79 Cells; assay type: functional, Cricetulus griseus; outline: as §1
[7] = In vivo radiosensitization of KHT tumors in mice by administration at a dose of 0.34 mmol/kg intraperitoneally. The optimum time interval between injection and irradiation of tumor was 30 minutes.; assay type: ADME, organism-based; conditions: mouse, ip, 0.5 h
[8] = In vivo radiosensitization of KHT tumors in mice by administration at a dose of 0.38 mmol/kg intraperitoneally. The optimum time interval between injection and irradiation of tumor was 60 minutes.; assay type: ADME, organism-based; conditions: mouse, ip, 1 h

| Compound | C50 (V79 [1]) [mM] | MTD (Mus musculus) [mM/kg] | Activity [2] [mM] | C50 (V79 [3]) [mM] | Ratio [4] | Surviving fraction [5] | C50 (V79 [6]) [mM] | Surviving fraction [7] | Surviving fraction [8] |
| --- | --- | --- | --- | --- | --- | --- | --- | --- | --- |
| Cc1sc(C(=O)NCCN2CCOCC2)cc1[N+](=O)[O-].Cl | 2.5 | 0.34 | 1 | 2.5 | 1 |  |  |  |  |
| Cl.O=C(NCCN1CCCCC1)c1ccc([N+](=O)[O-])o1 | 0.016 | 0.17 | 0.01 | 0.05 | 3 | 0.0022 |  |  |  |
| O=C(NCC1CO1)c1ccc([N+](=O)[O-])s1 (stereo unspecified) | 0.15 |  | 0.05 | 0.15 | 1 |  |  |  |  |
| Br.O=[N+]([O-])c1nccn1CC(O)CNCCBr (stereo unspecified) | 0.09 | 1 | 0.1 | 2.3 | 26 |  |  |  |  |
| C=CCNC(=O)c1ccc([N+](=O)[O-])s1 | 0.11 |  | 0.08 |  | 2.5 |  | 0.3 |  |  |
| Cc1sc(C(=O)NCCN2CCCCC2)cc1[N+](=O)[O-].Cl | 0.8 | <0.34 | 0.07 | 1.8 | 2.3 |  |  |  |  |
| Cc1sc(C(=O)NCCN(C)C)cc1[N+](=O)[O-].Cl |  | 0.34 | 0.1 |  |  |  |  | 0.005 |  |
| Cc1sc(C(=O)NCC2CO2)cc1[N+](=O)[O-] (stereo unspecified) | 0.4 |  | 0.2 | 0.35 | 0.9 |  |  |  |  |
| Cc1cc(CC2CO2)sc1[N+](=O)[O-] (stereo unspecified) | 0.045 |  | 0.06 | 0.065 | 1.3 |  |  |  |  |
| O=[N+]([O-])c1nccn1CC(O)CN1CC1 (stereo unspecified) | 0.0045 | 0.38 | 0.1 | 0.3 | 67 |  |  |  | 0.00083 |
| COCC(O)Cn1ccnc1[N+](=O)[O-] (stereo unspecified) [MISONIDAZOLE] | 4 | 4 | 0.6 | 45 |  |  |  |  |  |
| Cc1sc(C(=O)NCCCN2CCCC2)cc1[N+](=O)[O-].Cl |  | 0.24 | 0.03 |  |  |  |  |  |  |
| COC(=O)[C@H](CCCCN)NC(=O)c1cc([N+](=O)[O-])c(C)s1.Cl | 0.35 | 0.34 | 0.05 | 0.35 | 1 |  |  |  |  |
| O=C(/C=C/c1ccc([N+](=O)[O-])s1)NCC1CO1 (stereo unspecified) | 0.08 |  | 0.05 | 0.08 | 1 |  |  |  |  |
